In the library only some 3.7% were active in any assay of this set; here they are far more common.
Kir21 block = inhibitors of mouse Kir2.1 inward-rectifier potassium channel | 0.85% of 310,000 active | HEK293-Kir2.1, FluxOR thallium flux fluorescence; active compounds read low | P35561 | B-score at 10 µM | AID 1672;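 active = fluorescence ratio B-score at or below minus 3 SD of library scores, with starting-brightness B-score within 2 SD, cut at about -4.2 in these data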;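 note: channel flux triggered by added potassium and thallium sulfate stimulus; B-score of peak minus minimum fluorescence over baseline after thallium stimulus; more negative B-score means stronger Kir2.1 block with less thallium influx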
KCNQ1 inh = blocks the human KCNQ1 potassium channel; P51787; CHO-K1 KCNQ1, FluxOR thallium flux fluorescence; active compounds read high; B-score at 10 µM; 1.3% of 310,000 active; AID 2642;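 active = compounds whose thallium flux B-score, printed positive for inhibition, exceeds three library SD while starting fluorescence stays within three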;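 note: channel opened by potassium depolarization with thallium stimulus after 20 min compound exposure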
hERG rescue = shields human hERG channel from block by proarrhythmic agents | CHO-hERG, FluxOR thallium flux, dofetilide IC70 present | 0.51% of 310,000 active | Q12809 | activation (rescue from dofetilide block), less the hit threshold, % at 10 µM;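 active = activation above the mean of controls blocked by dofetilide plus 5 SD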;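 note: thallium influx through hERG after potassium depolarization seen as dye fluorescence rise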
KCNK3 block = human KCNK3 channel inhibition, primary screen; CHO-KCNK3 thallium flux, FluxOR fluorescence; active compounds read low; B-score at 10 µM; 0.84% of 340,000 active;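 active = B-score under library mean minus 4 SD, starting fluorescence ratio at most library mean plus 5 SD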;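 note: more negative B-score means stronger inhibition of thallium flux through KCNK3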
Target sequence (O14649 whole entry, looked up): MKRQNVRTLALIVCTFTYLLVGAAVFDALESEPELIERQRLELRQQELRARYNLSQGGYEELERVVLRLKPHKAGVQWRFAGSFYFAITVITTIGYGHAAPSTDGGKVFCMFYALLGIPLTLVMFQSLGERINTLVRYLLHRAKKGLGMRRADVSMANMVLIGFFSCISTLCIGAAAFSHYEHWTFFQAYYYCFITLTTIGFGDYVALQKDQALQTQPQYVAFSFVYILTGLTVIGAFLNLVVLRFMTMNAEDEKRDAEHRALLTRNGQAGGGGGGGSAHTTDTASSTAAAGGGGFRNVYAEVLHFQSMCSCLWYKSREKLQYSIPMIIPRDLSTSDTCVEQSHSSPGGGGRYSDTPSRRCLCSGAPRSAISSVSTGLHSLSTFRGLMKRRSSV
KCNQ1 act = human KCNQ1 channel potentiation or activation; CHO-K1 KCNQ1, thallium flux FluxOR fluorescence; active compounds read high; 0.35% of 310,000 active; AID 2648; B-score at 10 µM; P51787;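 active = fluorescence ratio B-score, a plate-corrected score, at least three library SD, with initial intensity B-score within 5 SD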
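Schedule – 37 °C overnight plating, 90-min dark dye load, 20-min compound pretreatment · System – stable KCNQ1 CHO-K1 line · Probe or stimulus – thallium- and potassium-containing depolarizing buffer · Measured by – kinetic FluxOR fluorescence, 10 s baseline plus 110 s post-stimulus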
KCNK9 inh = inhibitors of human KCNK9 two-pore domain potassium channel | Q9NPC2 | HEK293 KCNK9, FluxOR thallium flux fluorescence; active compounds read low | B-score at 10 µM | 1.2% of 310,000 active | AID 488922;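 active = ratio B-score over 3 SD below the library mean, with starting fluorescence within 5 SD of its mean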;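 note: negative B-score means less thallium flux so channel inhibition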
KCNK9 inh conf = human KCNK9 inhibitor confirmation. 43% of 4,900 active. shares compounds with KCNK9 inh. HEK293 KCNK9 cells, FluxOR thallium flux fluorescence. inhibition, % at 10 µM;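 active = thallium signal inhibited by more than 5 SD of the compound-free buffer control wells, on both duplicate plates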;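 note: 0% = assay buffer control wells without compound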
Kir21 sel = selectivity of KCNK9 modulators against mouse Kir2.1. shares compounds with KCNK9 inh. Kir2.1 cells, FluxOR thallium flux fluorescence. inhibition, % at 10 µM. 4% of 4,900 active. AID 492993;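 active = thallium signal drop more than 5 SD beyond the mean of the no-compound control wells, seen in both duplicate plates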;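 note: signal is fluorescence rise after thallium addition divided by baseline fluorescence; plate controls were assay buffer only for no effect and full block by chlorpromazine control for full effect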
HEK293 Tl ctr = non-induced cell nonspecific activity of KCNK9 modulators. non-induced KCNK9-HEK293, FluxOR thallium flux. shares compounds with KCNK9 inh. AID 492997. 40% of 4,900 active. inhibition, % at 10 µM;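 active = thallium signal drop beyond 5 SD of the untreated control mean, on both duplicate plates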;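 note: plate controls were buffer only IC0 wells for no effect and SID17386958 at its maximal inhibitory level for full effect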
Active calls of the source: *; i = inactive; nt = not tested or not shown; ! = a repeat was not active.

SMILES	Kir21 block	KCNQ1 inh	hERG rescue	KCNK3 block	KCNQ1 act	KCNK9 inh	KCNK9 inh conf	Kir21 sel	HEK293 Tl ctr
N#CC(c1ccc(Cl)cc1)N1CCOCC1 (stereo not given)	0.07	i	-4	i	i	i	nt	nt	nt
COc1cccc(/C=C2\SC(=S)N(C(Cc3ccccc3)C(=O)O)C2=O)c1 (stereo not given)	1.5	i	-11	i	i	i	i	i	i
CCOc1ccc(N2C(=O)c3cccnc3C2Nc2ccc(C)c(C)c2)cc1 (stereo not given)	-0.02	i	-11	i	i	i	i	i	i
Cc1cccc2sc(NNC(=O)c3cc(=O)c4ccccc4o3)nc12	0.01	i	-16	i	i	i	i	i	i
O=C(NCCCN1CCCC1)c1ccc2c(c1)N(Cc1ccccc1F)C(=O)c1ccccc1S2(=O)=O	-0.01	i	-11	i	i	i	nt	nt	nt
O=c1sc(N2CCN(c3ccccc3F)CC2)nc2ccsc12	-0.23	i	-10	i	i	-13*	36%*	i	40%*
COc1cc(OC)cc(-c2oc(=O)c3cc(OC)c(OC)cc3c2C(F)(F)F)c1	nt	nt	nt	i	nt	nt	nt	nt	nt
CN1CCN(C2CCN(S(=O)(=O)c3ccc(C(C)(C)C)cc3)CC2)CC1	-0.78	i	-12	i	i	i	nt	nt	nt
CC12COC3(C(=O)Nc4ccccc4)CC1CCC32C (stereo not given)	1.9	i	-7	i	i	i	nt	nt	nt
O=Cc1cc(Cl)ccc1OCCN1CCC(Cc2ccccc2)CC1	-4.8*	i	-26	i	i	i	i	i	i
Cc1ccc(C)c(N2CCN(C3CCCCC3NS(=O)(=O)c3ccccc3)CC2)c1 (stereo not given)	0.68	8*	-7	-12*	i	-16*	52%*	i	31%*
O=C(Nc1ccccc1)N1CCN(Cc2ccc(Cl)cc2)CC1	1.2	i	-8	i	i	i	nt	nt	nt
CC(NC(=O)Cn1nc(C(F)(F)F)c2c1CCC2)c1ccccc1 (stereo not given)	-0.17	i	-4	i	i	i	i	i	30%*
COc1ccc(NC(=O)O/N=C2/CCCc3ccc(OC)cc32)cc1	-1.2	i	-11	i	i	-12*	66%*	34%*	26%*
CCOc1ccccc1NC(=O)CSc1nnc(-c2ccccc2Cl)n1Cc1ccco1	-2.2	i	-7	i	i	-10*	53%*	i	36%*
CC(C)C(=O)Nc1nc(-c2ccc3c(c2)CCN3C(=O)C2CC2)cs1	0.5	i	-17	i	i	-8.9*	i	i	i
Cc1cc(OCC(=O)N2CCOCC2)ccc1NC(=O)c1ccccc1C	-0.13	i	-10	i	i	i	nt	nt	nt
COc1cccc(CNC(=O)c2cccc(NC(=O)C3=C(C)OCCS3)c2)c1	1.5	i	-13	i	i	-8.9*	50%*	i	i
Cc1cc(/N=C/C=C2/N(C)c3ccccc3C2(C)C)n(CCC#N)n1	nt	nt	nt	i	nt	nt	nt	nt	nt
Cc1noc(C)c1S(=O)(=O)Nc1ccc(O)c2c(=O)cc(-c3ccccc3Cl)oc12	1.9	i	-3	i	i	i	i	i	i
COc1ccc(-c2cc3ccc(OC(C)C(=O)O)cc3oc2=O)cc1 (stereo not given)	0.24	i	-1	i	i	i	nt	nt	nt
Cc1[nH][nH]c(=O)c1C(c1c(C)[nH][nH]c1=O)c1cn(Cc2ccccc2Cl)c2ccccc12	-0.74	i	-14	i	i	i	i	i	i
NC(=NCCCCCCN=C(N)/N=C(\N)Nc1ccc(Cl)cc1)/N=C(\N)Nc1ccc(Cl)cc1	-0.15	i	-5	i	12*!	-10*	50%*	38%*	i
O=C(c1ccc2nc(N3CCOCC3)sc2c1)N1CCC(Cc2ccccc2)CC1	-1.2	i	-14	i	i	i	i	i	i
Cn1cc([N+](=O)[O-])c(C(=O)Nc2cc(Oc3ccccc3)cc([N+](=O)[O-])c2)n1	0.43	i	-3	i	i	i	nt	nt	nt
SMILES	Kir21 block	KCNQ1 inh	hERG rescue	KCNK3 block	KCNQ1 act	KCNK9 inh	KCNK9 inh conf	Kir21 sel	HEK293 Tl ctr
COc1ccc(/C=N/N(c2ccccc2)c2ccccc2)cc1O	1.9	8*	-11	i	i	i	i	i	i
Cc1nn(Cc2ccccc2)c(C)c1C(=O)OCC(=O)c1cc(C)n(CC(F)(F)F)c1C	-0.92	i	-10	i	i	i	i	i	i
O=C(c1ccc(Cl)cc1)C1CCCN(Cc2cccn2-c2ccccn2)C1 (stereo not given)	-1.4	i	-20	i	i	i	i	i	i
Cc1ccc(C)c(OCCC(=O)OCC(=O)Nc2ccc(C)c(S(=O)(=O)N3CCCCC3)c2)c1	1.1	i	-9	i	i	-11*	i	i	29%*
CCCC1CCC(=C(C#N)C(N)=O)CC1 (stereo not given)	0.94	i	-7	i	i	-8.8*	i	i	i
COc1ccc(-c2csc(Nc3ccccc3)[n+]2Cc2ccccc2)cc1	0.56	i	-15	i	i	-9.4*	46%*	i	27%*
O=C(NCCc1ccccc1)c1oc2ccccc2c1COc1ccccc1	-0.03	6*	-14	i	i	i	i	i	i
COc1cccc(-c2ccc(SCC(=O)c3ccccc3)nn2)c1	-0.43	i	-19	i	i	i	i	i	i
COc1ccc(OC)c(C2CC(=O)N3CN(c4cccc(Cl)c4C)CSC3=C2C#N)c1 (stereo not given)	0.85	i	-19	i	i	i	nt	nt	nt
CC(C)c1ccc(CNC(=O)C(=O)NCCCn2ccnc2)cc1	0.02	i	-4	i	i	i	nt	nt	nt
CS(=O)(=O)c1ccc(-c2csc(-c3cccnc3)n2)cc1	-0.22	i	-3	i	i	i	nt	nt	nt
COc1ccc(-c2noc(C3CCCN(S(=O)(=O)c4cccc(Cl)c4)C3)n2)cc1OC (stereo not given)	1.5	i	-12	i	i	-8.1*	i	i	26%*
CC1(C)CC(NC(=O)c2ccccc2NS(=O)(=O)c2ccc(Br)cc2)CC(C)(C)N1	nt	nt	nt	i	nt	nt	nt	nt	nt
COC(=O)C1=C(C)N(Cc2ccccc2)C(=NCCc2cccnc2)N[C@H]1c1ccc(Br)cc1	nt	nt	nt	i	nt	nt	nt	nt	nt
CCCOc1ccc2c3c(c(=O)oc2c1OCCC)CCCC3	0.23	i	-6	i	i	-12*	74%*	i	31%*

Source: PubChem (Johns Hopkins Ion Channel Center)
